Source: PubChem BioAssay
This is a sample that favours compounds with a hit; in the whole collection about 1.8% have one here.
Runt-SMMHC FRET – blocks binding of human RUNX1 Runt domain to CBFb-SMMHC; hit rate 0.74% among 220,000; Cerulean-Runt/Venus-CBFb-SMMHC FRET ratio 530/480, 1 h; AID 1434; inhibition, % at 20 µM; Q01196+Q13951;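 active means mean inhibition across duplicate retests at 20 µM reaching about 50%, limit read from the data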;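 further: 0% = DMSO wells and 100% = wells with excess untagged CBFb-SMMHC; inhibitors lower the FRET ratio by blocking Runt binding to CBFb-SMMHC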
Runt-CBFb FRET – inhibitors of human RUNX1 Runt domain binding to CBFb; inhibition, % at 20 µM; Cerulean-Runt/Venus-CBFb FRET ratio 530/480, 1 h; hit rate 0.46% among 220,000;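 active means inhibition over about 50% at 20 µM in the single-dose screen, limit read from the data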;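 further: 0% = DMSO wells and 100% = excess unlabeled CBFb competitor control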
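Assay system: Cerulean-Runt domain / Medium: Tris 50 mM pH 7.5, KCl, K2SO4, 0.01% BSA / Timing: protein complex preformed 1 h, compound exposure 1 h, room temperature, dark / Measured by: FRET, excitation 422 nm, emission at 530 and 480 nm / Evaluation: loss of energy transfer signal / Control set: 5 µM unlabeled CBFb as full-inhibition high control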
Hck Nef HTS – blocks Nef-activated human Hck kinase | P08631 | Recombinant Hck-YEEI plus Nef, Z-Lyte FRET kinase assay | inhibition, % at 20 µM | hit rate 0.68% among 220,000;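 active means Hck-Nef kinase inhibition above about 50%, limit read from the data; inactive means inhibition below that limit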;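 further: 0% = DMSO with Hck plus Nef and 100% = Hck alone without Nef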
Target sequence (P08631 whole entry, looked up): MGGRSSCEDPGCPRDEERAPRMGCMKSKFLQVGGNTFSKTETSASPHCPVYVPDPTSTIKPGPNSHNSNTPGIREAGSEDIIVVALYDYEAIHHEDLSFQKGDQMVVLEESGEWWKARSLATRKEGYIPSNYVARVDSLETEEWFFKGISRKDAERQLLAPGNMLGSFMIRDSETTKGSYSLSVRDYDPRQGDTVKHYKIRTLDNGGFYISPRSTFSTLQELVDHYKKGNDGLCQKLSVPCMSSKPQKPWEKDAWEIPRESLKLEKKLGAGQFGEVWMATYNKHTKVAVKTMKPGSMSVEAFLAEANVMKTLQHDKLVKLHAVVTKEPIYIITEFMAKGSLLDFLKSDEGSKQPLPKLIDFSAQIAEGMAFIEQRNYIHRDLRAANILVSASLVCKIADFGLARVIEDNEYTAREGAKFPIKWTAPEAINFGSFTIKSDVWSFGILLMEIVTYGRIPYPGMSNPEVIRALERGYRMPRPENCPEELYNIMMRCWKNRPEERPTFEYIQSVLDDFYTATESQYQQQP
RanGTP-Imp inh – disruptors of Ran-importin-beta complex formation – biochemical, FRET, CFP-Ran, YFP-importin-beta, homogeneous, primary screen. hit rate 1.1% among 300,000. AID 2216. cell-free CFP-Ran/YFP-importin-beta FRET ratio. inhibition, % (no concentration beside the values);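 active means more than half of the replicate wells show a fall in the fluorescence ratio signal beyond about 16%, limit read from the data, passing the limit was not always enough; inconclusive means exactly half of the replicate wells pass the set limit; inactive means fewer than half of replicates pass the limit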;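 further: 0% = DMSO wells and 100% = Ran loaded with GDP instead of GTP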
Hck Nef conf – confirmation of Hck-Nef kinase inhibitors | shares compounds with Hck Nef HTS | Recombinant Hck-YEEI:Nef, Z-Lyte FRET kinase assay | calls only at 10 µM | hit rate 28% among 1,300 | AID 463188;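 active means average inhibition of at least 50%, with Z-scores no higher than 3 in both the phospho-tyrosine peptide and fluorescence counterscreens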
* hit, by the source's call; i = inactive; ? = inconclusive; · = not tested or not shown; + = active, no number.

SMILES	Runt-SMMHC FRET	Runt-CBFb FRET	Hck Nef HTS	RanGTP-Imp inh	Hck Nef conf
N#Cc1c(N2CCNCC2)nc(-c2ccco2)c2c1CCCC2	1	0	67*	3	·
Cc1ccc(/C=C2/C(=O)NC(=O)N(CCc3ccc(F)cc3)C2=O)o1	2	5	16	5	·
O=C1NC(=O)N(c2ccccc2)C(=O)/C1=C/c1ccoc1	-144	-49	18	·	·
O=C1NC(=O)N(CCc2ccc(F)cc2)C(=O)/C1=C/c1cccs1	19	·	149*	?	+
O=C(O)CCn1cc(C=C2C(=O)NC(=S)NC2=O)c(-c2ccccc2)n1	33	26	90*	6	i
O=C1NC(=O)N(c2ccccc2)C(=O)/C1=C/c1coc2ccc(O)cc2c1=O	-14	5	87*	0	+
COc1ccc(N2C(=O)/C(=C/C=C/c3ccccc3[N+](=O)[O-])C(=O)NC2=S)cc1	-6	12	63*	-2	+
COc1ccc(N2C(=O)/C(=C/c3cccs3)C(=O)NC2=S)cc1	26	24	21	8	·
Cc1cccc(N2C(=O)NC(=O)/C(=C/c3ccc(-c4ccc(C(=O)O)c(Cl)c4)o3)C2=O)c1	17	16	59*	1	i
NC1=NC(=O)C(c2ccccc2)O1 (centres undefined)	-3	1	·	·	·
Cc1cc(C)c(Cn2c(C(=O)O)c(C=O)c3ccccc32)c(C)c1	-3	-2	1	-17	·
COc1ccc(/C=C2/C(=O)N(Cc3ccco3)C(=O)N(C(C)C)C2=O)cc1	0	17	95*	·	i
[N-]=[N+]=NCCN1CCC(O)CCC1=O (centres undefined)	·	·	·	1	·
CCc1nnc(NS(=O)(=O)c2ccc(N=Cc3c(O)n(-c4ccc(Cl)cc4)c(=O)[nH]c3=O)cc2)s1	-56	-10	56*	-1	i
OC(CNCCc1c[nH]c2ccccc12)c1ccccc1 (centres undefined)	·	·	·	0	·
O=C1NC(=O)N(c2ccc(Cl)cc2)C(=O)/C1=C/c1coc2ccc(O)cc2c1=O	-14	6	75*	5	+
CNS(=O)(=O)c1ccc(N=Cc2c(O)n(-c3ccc(C)cc3)c(=O)[nH]c2=O)cc1	-1	-1	17	1	·
O=C(O)CCn1cc(C=C2C(=O)NC(=S)NC2=O)c(-c2cc3ccccc3oc2=O)n1	23	21	48	4	·
Cc1ccc(/C=C2/Sc3ccc(C(=O)N4CCC5(CC4)OCCO5)cc3NC2=O)cc1	·	·	·	-4	·
CCc1ccc(NC(=O)CCNC(=O)N2C[C@H]3C[C@@H](C2)c2cccc(=O)n2C3)cc1	·	·	·	-1	·
COc1ccc(N2C(=O)NC(=O)/C(=C\c3ccc([N+](=O)[O-])s3)C2=O)cc1	-3	20	64*	-3	i
Nc1cc2nc3ccccc3nc2cc1N	-372	18	57*	-2	i
O=C1NC(=S)NC(=O)C1=Cc1ccc2c(c1)CCN2CCCCl	12	12	79*	-2	+
Nc1ncnc2c1ccn2[C@@H]1O[C@H](CO)[C@@H](O)[C@H]1O	·	·	·	4	·
Cc1cccn2c(=O)c3cc(C(=O)N4CCC5(CC4)OCCO5)n(C)c3nc12	83*	29	54*	3	·
Cn1cc(C(O)CN2CCCCC2)c2ccccc21 (centres undefined)	·	·	·	-3	·
CCOc1ccc2oc(C(=O)NN3C(C)CCCC3C)c(C)c2c1 (centres undefined)	-2	-1	1	-2	·
COc1ccc(N2C(=O)NC(=O)/C(=C/c3ccc([N+](=O)[O-])s3)C2=O)cc1	30	23	19	?	·
NC(=S)c1cn(C2OC(CO)C(O)C2O)c2ncnc(N)c12 (centres undefined)	12	35	95*	11	+
Nc1c(C(=O)NCc2ccco2)c2nc3ccccc3nc2n1Cc1ccc(F)cc1	74*	16	57*	43*	i
